Source: PubChem (several laboratories)
DAGLB inh: DAGLB lipase inhibitors, primary screen, biochemical, fluorescence, HTS; actives 0.059% (n = 340,000); HEK293T DAGLB membrane lysate, EnzChek fluorogenic substrate; inhibition, % at 5.17 µM; in the data active means inhibition above about 34%
MT1-MMP act inh: blockers of MT1-MMP proenzyme processing, primary screen, HT1080 RFP-PRO-GFP cells, GFP/RFP fluorescence; Matrix metalloproteinase-14 (Homo sapiens), P50281; GFP/RFP ratio fluorescence, overnight; percent of plate control window, DMSO zero; GFP/RFP ratio change, % at 20 µM; actives 0.061% (n = 360,000); AID 651647, 2012;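 active means GFP/RFP ratio change of at least 30% with cell ATP level not reduced by more than half and red fluorescence within 50% of control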
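Assay system – RFP-PRO-GFP reporter HT1080 cells · Compound dosing – single dose of 20 µM compound, 1% DMSO final · Incubation – overnight compound exposure at 37 °C · Measure – GFP/RFP fluorescence ratio · Benchmarks – DMSO wells and RFP-L50D-GFP cells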
PolyA inh: polyadenylation inhibitors in yeast reporter cells, primary screen, luminescence, S. cerevisiae; actives 0.02% (n = 300,000); activity score, % at 12 µM; S. cerevisiae SKY197-pL101 polyadenylation reporter, beta-gal luminescence; efflux-impaired pdr1/pdr3 knockout yeast; score 100 = 6 SD above DMSO;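 active means lowest replicate activity score at least 50, where 100 means six control SD above control mean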;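 further: yeast exposed to compound for 9 h at 30 °C; higher score means more reporter readthrough which indicates perturbed polyadenylation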
Tn7 DDE FP: inhibitors of Tn7 peptide binding to fibrin DD(E), primary screen, biochemical, fluorescence polarization, human fibrin, Tn7 probe | Fibrinogen beta chain (Homo sapiens), P02675 | inhibition, % at 8.3 µM | FP displacement of FITC-Tn7 peptide from fibrin DD(E); 0% = median of compound wells per plate | actives 0.13% (n = 370,000);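 active means inhibition above the mean of compounds falling within the control limits plus 3 SD of them, cut at about 14% in these data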
Target sequence (P02675 whole entry, looked up): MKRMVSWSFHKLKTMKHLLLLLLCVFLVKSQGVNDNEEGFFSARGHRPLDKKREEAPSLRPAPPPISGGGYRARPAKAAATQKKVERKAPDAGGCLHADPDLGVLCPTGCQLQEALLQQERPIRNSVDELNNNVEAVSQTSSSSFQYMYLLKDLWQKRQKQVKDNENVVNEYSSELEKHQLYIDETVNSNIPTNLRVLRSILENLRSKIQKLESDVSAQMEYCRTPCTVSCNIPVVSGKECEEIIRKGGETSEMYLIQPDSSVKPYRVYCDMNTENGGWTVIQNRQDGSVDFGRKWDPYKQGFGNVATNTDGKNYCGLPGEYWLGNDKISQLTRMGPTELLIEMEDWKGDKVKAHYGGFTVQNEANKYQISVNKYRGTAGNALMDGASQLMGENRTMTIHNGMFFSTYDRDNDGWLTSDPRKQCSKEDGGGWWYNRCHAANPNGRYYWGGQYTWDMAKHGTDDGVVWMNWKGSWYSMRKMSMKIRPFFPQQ
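Also added: labelled Tn7 tracer, 0.1 µM; Assay system: human fibrin DD(E) protein; Amount: 2 µM fibrin DD(E); Schedule: 10 min compound pre-incubation, 3 h probe incubation at room temperature; Repeats: one replicate per compound; Read-out basis: percent inhibition; Measured by: fluorescence polarization of the labelled Tn7 tracer.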
DDE Tn6 FP inh: inhibitors of Tn6 peptide binding to fibrin DD(E), primary screen, biochemical, fluorescence polarization, human fibrin, Tn6 probe; Fibrin DD(E) TRITC-Tn6 fluorescence polarization displacement; inhibition, % at 8.3 µM; actives 0.21% (n = 370,000);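 active means inhibition above a per-campaign cutoff: mean of compounds within control limits plus 3 SD, cut at about 15% in these data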
SKN-1 block: suppressors of acrylamide-induced Pgst-4::GFP reporter in worms, primary screen, SKN-1 inhibitor project, whole organism, uHTS, GFP/RFP fluorescence ratio, strain VP596; C. elegans VP596 Pgst-4::GFP/RFP ratio, 24 h; inhibition, % at 21.8 µM; actives 0.49% (n = 360,000);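 active means interference check ratio from 0.5 to 1.5 plus GFP to RFP signal ratio inhibition reaching or exceeding a fixed threshold, cut at about 30% in these data, passing the limit was not always enough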
Large screens that a line does not name were inactive. Compounds with a hit are over-represented: about 0.9% of the library has one in this group of screens.

CCCCCCCCN1C(=O)[C@@H](CC(=O)NCC23CC4CC(CC(C4)C2)C3)C[C@@]2(C(=O)OC)C1=C[C@H](COCc1ccccc1)O[C@@H]2C	none (no result: DAGLB inh, MT1-MMP act inh, PolyA inh, SKN-1 block)
COC(=O)c1ccc(CSc2nc3ccccc3o2)cc1	SKN-1 block 40.2
COC(=O)[C@]12C[C@H](CC(=O)N3CCCCC3)C(=O)N(Cc3cccc4ccccc34)C1=C[C@H](COCc1ccccc1)O[C@@H]2C	none (no result: DAGLB inh, MT1-MMP act inh, PolyA inh, SKN-1 block)
CCN(CC(=O)NCc1ccc(F)cc1)Cc1nc2cc(Cl)ccc2c(=O)[nH]1	SKN-1 block 64.6 (no result: PolyA inh)
COc1ccc(N2CCN(C(=O)c3cc4c(-c5cccc(OC)c5)nn(C)c4s3)CC2)cc1	SKN-1 block 35.2 (no result: PolyA inh)
CC(=O)Nc1ccc2c(c1)Cc1c-2cc(Br)c(N)c1Br	SKN-1 block 37 (no result: PolyA inh)
Clc1ccc(/C=N\Nc2ccccc2)cc1	none
COc1ccc(CCC(=O)Nc2nccs2)cc1OC	none
Cc1cnc(NC(=O)CC(C)c2ccccc2)s1 (centres undefined)	SKN-1 block 35
CCC(=O)Nc1nc(CC(=O)Nc2ccccc2OC)cs1	SKN-1 block 35
COC(=O)[C@H](CC(C)C)N(Cc1cn(CC2CCCCC2)nn1)S(=O)(=O)c1ccccc1Br	none (no result: DAGLB inh, MT1-MMP act inh, PolyA inh, SKN-1 block)
CC1CN(S(=O)(=O)c2cccc(C(=O)OCC(=O)Nc3ccc4c(c3)OCO4)c2)CC(C)O1 (centres undefined)	SKN-1 block 43.8 (no result: PolyA inh)
COc1ccc(NC(=O)CN2CCN(Cc3ccc4c(c3)OCO4)CC2)cc1OC	SKN-1 block 37
Cc1ccc(NS(=O)(=O)c2cc3c(cc2Cl)NC(=O)CO3)cc1C	none (no result: DAGLB inh, MT1-MMP act inh, PolyA inh, SKN-1 block)
CN[C@H]1C[C@H]2c3[nH]c4c(-c5cccc(C)c5)cccc4c3CCN2C(=O)[C@H]1[C@H](C)O	none (no result: DAGLB inh, MT1-MMP act inh, PolyA inh, SKN-1 block)
O=C(/C=C/Nc1ccc(F)cc1F)c1ccco1	SKN-1 block 45.1
C=CCn1c(COc2ccc(Cl)cc2)nnc1SCC(=O)c1ccccc1	none (no result: DAGLB inh, MT1-MMP act inh, PolyA inh, SKN-1 block)
CCCCOC(=O)c1ccc(NC(C)=O)cc1	none
CC(C)c1nnc(NC(=O)CC(C)c2ccccc2)s1 (centres undefined)	none
COc1ccc2cc(N3CCCC3=O)ccc2c1	SKN-1 block 41 (no result: PolyA inh)
CCOC(=O)C1CCN(C(=O)C(C)(C)NC(=O)Nc2ccc(OC)c(Cl)c2)CC1	none (no result: DAGLB inh, MT1-MMP act inh, PolyA inh, SKN-1 block)
Fc1ccc(-c2nc3ccc(Cl)cn3c2Cc2ccsc2)cc1	SKN-1 block 40.4 (no result: DAGLB inh, PolyA inh)
Clc1ncc(CSc2ccccc2)s1	SKN-1 block 39.1
CC(C)(C)N=C1NN=C(c2ccc(Cl)cc2)CS1	SKN-1 block 50.6
Cc1ccc(C(=O)C2C(=O)c3ccccc3C2=O)cc1	none
CC(C)(C)c1ccc(C2=CSC3=NCCN23)cc1	SKN-1 block 47.6
CCOC(=O)[C@@H](NC(=O)[C@@H]1CC=C[C@@H]2CCN(Cc3ccc(Cl)cc3)C(=O)[C@@H]21)C(C)C	none (no result: DAGLB inh, MT1-MMP act inh, PolyA inh, SKN-1 block)
CCCSc1nnc(-c2ccco2)n1C	none (no result: DAGLB inh, MT1-MMP act inh, PolyA inh, SKN-1 block)
CCN(CC)c1cccc(OC2=NS(=O)(=O)c3ccccc32)c1	DDE Tn6 FP inh 111
COC(=O)[C@]12C=CCN1[C@@H](c1ccc(C(F)(F)F)cc1)c1c(c3ccccc3n1S(=O)(=O)c1ccc(C)cc1)C2	none (no result: DAGLB inh, MT1-MMP act inh, PolyA inh, SKN-1 block)
Cc1[nH]c2ccccc2c1SCc1ccccc1	SKN-1 block 40
C(=Cc1c[nH]c2ccccc12)c1ccc2ccccc2n1	none (no result: PolyA inh)
O=C(Nc1c(-c2ccc(C(F)(F)F)cc2)nc2ncccn12)c1ccc(F)cc1	none (no result: DAGLB inh, MT1-MMP act inh, PolyA inh, SKN-1 block)
Cn1nccc1-c1ccc(C(=O)Nc2cccc(NS(C)(=O)=O)c2)c2occc12	SKN-1 block 37 (no result: DAGLB inh, PolyA inh)
CCCCCCCCCCCCCCCC[N+](C)(C)CCN(Cc1ccc(OC)cc1)c1ncccn1	SKN-1 block 59 (no result: PolyA inh, Tn7 DDE FP, DDE Tn6 FP inh)
CC(NC(=O)c1ccc(Br)cc1)c1ccccc1 (centres undefined)	PolyA inh 70
